{"data": "Measured values gathered from unrelated publications", "target": "STE20/SPS1-related proline-alanine-rich protein kinase (STK39, Homo sapiens, UniProt Q9UEW8)", "note": "Protocols differ between the studies behind these lines."}
{"SMILES": "c1cncc(-c2cccc(Nc3nccc(NC4CCCCC4)n3)c2)c1", "assay": "binding, competition with immobilised ligand", "setting": "10 µM", "remaining binding [%]": 97}
{"SMILES": "CS(=O)(=O)NCC[C@H](NC(=O)c1cncc2c1cnn2-c1ccc(F)cc1)c1ccnc(S(C)(=O)=O)c1", "assay": "cell-free assay, competition with immobilised ligand", "setting": "1 µM", "remaining binding [%]": 80}
{"SMILES": "F[C@@H]1CCN(c2nccc(-c3cnn4ncccc34)n2)C1", "assay": "binding", "setting": "1 µM", "remaining binding [%]": 57}
{"SMILES": "COc1cc(-c2cn(C3CCc4ccccc4N(CC(F)(F)F)C3=O)nn2)ccc1-n1ccc(C)n1 (stereo not drawn)", "assay": "cell-free assay, competition with immobilised ligand", "setting": "1 µM", "remaining binding [%]": 98}
{"SMILES": "C[C@H]1CCN(c2nccc(-c3cnn4ncccc34)n2)C1", "assay": "binding", "setting": "1 µM", "remaining binding [%]": 62}
{"SMILES": "O=C1NC(c2ccccn2)Sc2ccccc21 (stereo not drawn)", "assay": "cell-free assay, competition with immobilised ligand", "setting": "1 µM", "remaining binding [%]": 89}
{"SMILES": "O=C(c1ccc(Nc2ncc(Cl)c(-c3cc4ccccc4s3)n2)cc1)N1CCC(N2CCCC2)CC1", "assay": "binding, competition with immobilised ligand", "setting": "1 µM", "remaining binding [%]": 36}
{"SMILES": "c1cnn2ncc(-c3ccnc(N4CCC45COC5)n3)c2c1", "assay": "binding", "setting": "1 µM", "remaining binding [%]": 41}
{"SMILES": "FC(F)(F)Oc1cccc(-c2cnc3ccc(-c4ccncc4)nn23)c1", "assay": "binding, competition with immobilised ligand", "setting": "5 µM", "remaining binding [%]": 83}
{"SMILES": "C=CC(=O)N1CCC(C(=O)NCC(=O)N2CCN(c3nc(-c4cnc(N)nc4C(F)F)nc(N4CCOCC4)n3)CC2)CC1", "assay": "binding, competition with immobilised ligand", "setting": "1 µM", "remaining binding [%]": 76}
{"SMILES": "O=C(NCCCN1CCOCC1)c1ccc(Nc2ncc(Cl)c(-c3ccc(Cl)s3)n2)cc1", "assay": "binding, competition with immobilised ligand", "setting": "1 µM", "remaining binding [%]": 54}
{"SMILES": "CN(C)c1ncc(F)c(-c2cnn3ncccc23)n1", "assay": "binding", "setting": "1 µM", "remaining binding [%]": 74}
{"SMILES": "O=C(NCC1CCOCC1)c1n[nH]cc1NC(=O)c1c(F)cccc1F", "assay": "binding, competition with immobilised ligand", "setting": "1 µM", "remaining binding [%]": 96}
{"SMILES": "CN(C)c1nccc(-c2cnc3ncccn23)n1", "assay": "binding", "setting": "1 µM", "remaining binding [%]": 51}
{"SMILES": "COc1ncc2cc3ccccc3nc2c1C#N", "assay": "cell-free assay, competition with immobilised ligand", "setting": "5 µM", "remaining binding [%]": 100}
{"SMILES": "CN(C)c1ncnc(-c2ccc3nc(Nc4cc(CN5CCN(C(=O)CC(F)(F)F)CC5)ccn4)[nH]c3c2)c1Cl", "assay": "cell-free assay, competition with immobilised ligand", "setting": "1 µM", "remaining binding [%]": 69}
{"SMILES": "O=C(c1ccc(Nc2nccc(-c3cc4ccccc4s3)n2)cc1)N1CCC(N2CCCC2)CC1", "assay": "binding, competition with immobilised ligand", "setting": "1 µM", "remaining binding [%]": 85}
{"SMILES": "Cc1nc(C2CCN(C(=O)c3ccc(OC(F)(F)F)cc3N)CC2)c2ncc(N3CCN(C)CC3)cc2n1", "assay": "cell-free assay, competition with immobilised ligand", "setting": "1 µM", "remaining binding [%]": 100}
{"SMILES": "COc1cnc(Nc2cccc(S(N)(=O)=O)c2)nc1N1CCN(c2ccccc2)CC1", "assay": "binding, competition with immobilised ligand", "setting": "1 µM", "remaining binding [%]": 75}
{"SMILES": "CN(C)c1nccc(-c2cnn3ncccc23)n1", "assay": "binding", "setting": "1 µM", "remaining binding [%]": 28}
{"SMILES": "O=C(NCc1ncc(C(F)(F)F)cc1Cl)c1ccc2c(c1)C1(CCS(=O)(=O)CC1)[C@H](C1CC1)N2S(=O)(=O)c1ccc(F)cc1", "assay": "cell-free assay, competition with immobilised ligand", "setting": "1 µM", "remaining binding [%]": 84}
